Inhibition in vivo and Activity data for 18 compounds are collected here from ChEMBL document CHEMBL1151773, “Synthesis and biological evaluation of amide derivatives of (5,6-dimethoxy-2,3-dihydro-1H-inden-1-yl)acetic acid as anti-inflammatory agents with reduced gastrointestinal ulcerogenecity” (Eur J Med Chem, 2008).

SMILES strings stand for the structures.

Common to all, as to type: functional
In experiment [1] the test system is Mus musculus. As to the kind of experiment: Analgesic activity in Swiss albino mouse assessed as inhibition of acetic acid-induced writhing at 100 mg/kg, po administered 60 mins before acetic acid challenge after 5 to 15 mins relative to control. Put shortly: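 Female Swiss albino mice, 20±5 g, fasted overnight with free water access, dosed orally; 1 h later injected i.p. with 1% v/v acetic acid at 0.1 ml/10 g. Writhes (full hind-limb extension) counted for 15 min, starting 5 min after injection; only animals giving 20 or more writhes used. % inhibition = 100(1−Wt/Wc) vs control group mean; six animals per group.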
(An intraperitoneal irritant provokes the stretching counted in writhing tests.)

Experiment [2] has as its system Rattus norvegicus. The experiment is described as follows: Antiinflammatory activity in Wistar rat assessed as inhibition of carrageenan-induced hind paw edema volume at 100 mg/kg, po administered 60 mins before carrageenan challenge after 24 hrs relative to control. (The carrageenan paw model is a standard test of acute inflammation.)
The test system of experiment [3] is Rattus norvegicus. The experiment is described as follows: Antiinflammatory activity in Wistar rat assessed as inhibition of carrageenan-induced hind paw edema volume at 100 mg/kg, po administered 60 mins before carrageenan challenge after 6 hrs relative to control.
In experiment [4] the test system is Rattus norvegicus. The experiment is described as follows: Antiinflammatory activity in Wistar rat assessed as inhibition of carrageenan-induced hind paw edema volume at 100 mg/kg, po administered 60 mins before carrageenan challenge after 4 hrs relative to control.
In experiment [5] the test system is Rattus norvegicus. The experiment is described as follows: Antiinflammatory activity in Wistar rat assessed as inhibition of carrageenan-induced hind paw edema volume at 100 mg/kg, po administered 60 mins before carrageenan challenge after 3 hrs relative to control.
The subject of experiment [6] is Rattus norvegicus. As to the kind of experiment: Antiinflammatory activity in Wistar rat assessed as inhibition of carrageenan-induced hind paw edema volume at 100 mg/kg, po administered 60 mins before carrageenan challenge after 1 hr relative to control.
In experiment [7] the test system is Rattus norvegicus. The experiment is described as follows: Antiinflammatory activity in Wistar rat assessed as inhibition of carrageenan-induced hind paw edema volume at 100 mg/kg, po administered 60 mins before carrageenan challenge after 2 hrs relative to control.
The subject of experiment [8] is Rattus norvegicus. The experiment is described as follows: Antipyretic activity in Wistar rat assessed as change in LPS-induced rectal temperature at 100 mg/kg, po administered 30 mins before LPS challenge after 7 hrs. Put shortly: (§1)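 Adult female Wistar rats, 170±20 g, fasted 24 h, dosed orally at 09:00; 30 min later E. coli 0111:B4 phenol-extracted LPS in apyrogenic saline given i.p. Rectal temperature by telethermometer probe just before and 1–7 h hourly after LPS; temperature index calculated from these readings. n = 6.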

The test system of experiment [9] is Rattus norvegicus. As to the kind of experiment: Antipyretic activity in Wistar rat assessed as change in LPS-induced rectal temperature at 100 mg/kg, po administered 30 mins before LPS challenge after 6 hrs. The procedure, abridged:
as §1

Experiment [10] relates to Rattus norvegicus. As to the kind of experiment: Antipyretic activity in Wistar rat assessed as change in LPS-induced rectal temperature at 100 mg/kg, po administered 30 mins before LPS challenge after 5 hrs. The procedure, abridged: as §1
Experiment [11] has as its system Rattus norvegicus. The experiment is described as follows: Antipyretic activity in Wistar rat assessed as change in LPS-induced rectal temperature at 100 mg/kg, po administered 30 mins before LPS challenge after 4 hrs. Put shortly:
as §1

Experiment [12] deals with Rattus norvegicus. As to the kind of experiment: Antipyretic activity in Wistar rat assessed as change in LPS-induced rectal temperature at 100 mg/kg, po administered 30 mins before LPS challenge after 2 hrs. The procedure, abridged:
as §1

In experiment [13] the test system is Rattus norvegicus. As to the kind of experiment: Antipyretic activity in Wistar rat assessed as change in LPS-induced rectal temperature at 100 mg/kg, po administered 30 mins before LPS challenge after 3 hrs. Put shortly: as §1
Experiment [14] relates to Rattus norvegicus. The experiment is described as follows: Antipyretic activity in Wistar rat assessed as change in LPS-induced rectal temperature at 100 mg/kg, po administered 30 mins before LPS challenge after 1 hr. The procedure, abridged:
as §1

For orientation: inhibition in vivo means the relative decrease from the control value, in per cent. With `COc1cc2c(cc1OC)C(CC(=O)O)CC2` (centres undefined), the inhibition in vivo at 100 mg/kg in experiment [1] stood at 44%; in experiment [2], 26.7%; in [3], 20.4%; in experiment [4] it was 23.9%; in [5] it was 27.5%; in experiment [6], 18.8%. For the same compound, the inhibition in vivo at 100 mg/kg in experiment [7] came out at 24%.

On to `COc1cc2c(cc1OC)C(CC(=O)NCCO)CC2` (centres undefined), for which the Activity was 0.66 °C in [8]; 0.65 °C in experiment [9]; 0.57 °C in [10]; 0.34 °C in [11]; -1.93 °C in experiment [12]; 0.17 °C in experiment [13]. Besides, the Activity in experiment [14] was -0.65 °C. Moreover, the inhibition in vivo at 100 mg/kg worked out at 29.8% in [1]; 13.3% in experiment [2]; 13% in experiment [3]; 9.37% in experiment [4]; 12.3% in experiment [5]; 0% in [6]. Besides, the inhibition in vivo at 100 mg/kg in experiment [7] is 0%.

As for `COc1cc2c(cc1OC)C(CC(=O)N1CCOCC1)CC2` (centres undefined), the inhibition in vivo at 100 mg/kg in experiment [1] was 23.6%; in experiment [2], 23.3%; in [3] it was 14.8%; in experiment [4], 13.3%; in [5] it was 19.6%; in experiment [6] it was 15.6%. In experiment [7], the inhibition in vivo at 100 mg/kg amounted to 14%.

In the case of `COc1cc2c(cc1OC)C(CC(=O)N1CCCC1)CC2` (centres undefined), the inhibition in vivo at 100 mg/kg in experiment [1] was 19.2%; in experiment [2], 33.3%; in experiment [3], 22.2%; in experiment [4], 24.2%; in [5], 26.1%; in experiment [6], 4.69%. Further, in experiment [7], the inhibition in vivo at 100 mg/kg was 20%.

For `COc1cc2c(cc1OC)C(CC(=O)N(C)C)CC2` (centres undefined), the inhibition in vivo at 100 mg/kg in experiment [1] stood at 22.6%; in experiment [2] it was 23.3%; in experiment [3] it was 33.3%; in [4], 35.9%; in experiment [5], 34.8%; in experiment [6] it was 25%. Also, the inhibition in vivo at 100 mg/kg in experiment [7] amounted to 36%.

`COc1cc2c(cc1OC)C(CC(N)=O)CC2` (centres undefined): the inhibition in vivo at 100 mg/kg is 24.6% in experiment [1]; 26.7% in [2]; 27.8% in [3]; 31.2% in experiment [4]; 30.4% in experiment [5]; 18.8% in experiment [6]. Also, in [7], the inhibition in vivo at 100 mg/kg amounted to 31%.

Regarding `CCNC(=O)CC1CCc2cc(OC)c(OC)cc21` (centres undefined), the inhibition in vivo at 100 mg/kg in experiment [1] is 23.6%; in experiment [2], 33.3%; in [3], 20.4%; in [4], 26.6%; in experiment [5], 26.1%; in experiment [6], 15.6%. The inhibition in vivo at 100 mg/kg in experiment [7] was determined as 26%.

For `COc1cc2c(cc1OC)C(CC(=O)N1CCCCC1)CC2` (centres undefined), the inhibition in vivo at 100 mg/kg was 44.7% in experiment [1]; 40% in experiment [2]; 31.5% in experiment [3]; 32% in experiment [4]; 31.9% in experiment [5]; 18.8% in experiment [6]. The inhibition in vivo at 100 mg/kg in experiment [7] amounted to 22%.

For the compound `CCCCNC(=O)CC1CCc2cc(OC)c(OC)cc21` (centres undefined), the inhibition in vivo at 100 mg/kg in experiment [1] stood at 39.4%; in experiment [2], 36.7%; in experiment [3], 24.1%; in experiment [4], 25%; in [5], 27.5%; in experiment [6], 31.2%. Besides, in experiment [7], the inhibition in vivo at 100 mg/kg turned out to be 24%.

For `CCCCCNC(=O)CC1CCc2cc(OC)c(OC)cc21` (centres undefined), the inhibition in vivo at 100 mg/kg in experiment [1] is 71.7%; in experiment [2], 46.7%; in experiment [3] it was 35.2%; in experiment [4], 40.6%; in experiment [5] it was 37.7%; in [6], 34.4%. Besides, the inhibition in vivo at 100 mg/kg in experiment [7] was found to be 34%.

With `CNC(=O)CC1CCc2cc(OC)c(OC)cc21` (centres undefined), the inhibition in vivo at 100 mg/kg in [1] stood at 21.2%; in experiment [2] it was 33.3%; in experiment [3] it was 24.1%; in experiment [4], 29.7%; in experiment [5] it was 29%; in [6], 15.6%. The inhibition in vivo at 100 mg/kg in experiment [7] was determined as 30%.

On to `COc1cc2c(cc1OC)C(CC(=O)NC(C)(C)C)CC2` (centres undefined), for which the inhibition in vivo at 100 mg/kg in experiment [1] turned out to be 41.8%; in [2] it was 40%; in [3], 31.5%; in [4] it was 32.8%; in experiment [5], 33.3%; in experiment [6] it was 31.2%. In addition, the inhibition in vivo at 100 mg/kg in experiment [7] was determined as 32%.

For `CCN(CC)C(=O)CC1CCc2cc(OC)c(OC)cc21` (centres undefined), the inhibition in vivo at 100 mg/kg stood at 27.4% in experiment [1]; 16.7% in [2]; 31.5% in [3]; 37.5% in experiment [4]; 37.7% in experiment [5]; 31.2% in [6]. Besides, in [7], the inhibition in vivo at 100 mg/kg was 40%.

As to `COc1cc2c(cc1OC)C(CC(=O)NC1CC1)CC2` (centres undefined), the inhibition in vivo at 100 mg/kg came to 32.7% in [1]; 0% in experiment [2]; 11.1% in experiment [3]; 17.2% in experiment [4]; 18.8% in experiment [5]; 21.9% in experiment [6]. For the same compound, the inhibition in vivo at 100 mg/kg in experiment [7] turned out to be 14%.

Turning to `CCCNC(=O)CC1CCc2cc(OC)c(OC)cc21` (centres undefined), the inhibition in vivo at 100 mg/kg amounted to 26.9% in [1]; 26.7% in [2]; 22.2% in experiment [3]; 26.6% in experiment [4]; 29% in experiment [5]; 18.8% in [6]. Further, the inhibition in vivo at 100 mg/kg in experiment [7] was 28%.

Take `COc1cc2c(cc1OC)C(CC(=O)NCc1ccccc1)CC2` (centres undefined): the inhibition in vivo at 100 mg/kg in experiment [1] amounted to 48%; in [2], 43.3%; in experiment [3] it was 30.6%; in experiment [4] it was 18.8%; in [5], 14.4%; in [6], 18.8%. The inhibition in vivo at 100 mg/kg in experiment [7] came out at 24%.

Take `COc1cc2c(cc1OC)C(CC(=O)NC1CCCC1)CC2` (centres undefined): the inhibition in vivo at 100 mg/kg in experiment [1] came out at 37%; in experiment [2], 46.7%; in [3], 40.7%; in experiment [4] it was 45.3%; in experiment [5], 43.5%; in experiment [6] it was 40.6%. Moreover, in [7], the inhibition in vivo at 100 mg/kg is 52%.

For `CC(=O)Oc1ccccc1C(=O)O` [ASPIRIN], the Activity in experiment [8] was 0.23 °C; in experiment [9], 0.17 °C; in [10] it was 0.11 °C; in experiment [11], 0.05 °C; in experiment [12], -1.45 °C; in experiment [13], -0.51 °C. In addition, in [14], the Activity is -0.43 °C. Also, the inhibition in vivo at 100 mg/kg in experiment [1] amounted to 61.5%.
